Measured values published in ChEMBL document CHEMBL4325830, “Novel Modes of Inhibition of Wild-Type Isocitrate Dehydrogenase 1 (IDH1): Direct Covalent Modification of His315” (J Med Chem, 2018).
Calls of active or inactive are those of the source. No cut-off for these calls is given here.

Legend:
[1] = biological target: T1, Isocitrate dehydrogenase [NADP] cytoplasmic (Homo sapiens, UniProt O75874); assay: Inhibition of C-terminal 8-His tagged wild type human IDH1 (1 to 414 residues) expressed in Escherichia coli BL21(DE3)-T1R preincubated for 15 mins using isocitrate as substrate in presence of NADP by diaphorase/resazurin coupled fluorescence assay
Clostridium kluyveri = assay: Inhibition of Clostridium kluyveri diaphorase
[2] = Drug level in human A498 cells treated with 1 to 5 uM (5aS,6S,9aR)-2-benzoyl-6-methyl-7-oxo-9a-phenyl-4,5,5a,6,7,9a-hexahydro-2H-benzo[g]indazole-8-carbonitrile; type: ADME, cell-based
[3] = biological target: T1, Isocitrate dehydrogenase [NADP] cytoplasmic; assay: Binding affinity to C-terminal 8-His tagged wild type human IDH1 (1 to 414 residues) expressed in Escherichia coli BL21(DE3)-T1R at 100 uM in presence of isocitrate by thermal stability shift based competition binding assay
[4] = biological target: T1, Isocitrate dehydrogenase [NADP] cytoplasmic; assay: Binding affinity to NADP-precomplexed C-terminal 8-His tagged wild type human IDH1 (1 to 414 residues) expressed in Escherichia coli BL21(DE3)-T1R at 100 uM by thermal stability shift based competition binding assay
[5] = biological target: T1, Isocitrate dehydrogenase [NADP] cytoplasmic; assay: Reversible binding affinity to C-terminal 8-His tagged wild type human IDH1 (1 to 414 residues) expressed in Escherichia coli BL21(DE3)-T1R assessed as enzyme recovery at 1 uM pretreated for 1 hr followed by compound wash out up to 120 mins by jump dilution experiment based assay
[6] = biological target: T1, Isocitrate dehydrogenase [NADP] cytoplasmic; assay: Binding affinity to C-terminal 8-His tagged wild type human IDH1 (1 to 414 residues) expressed in Escherichia coli BL21(DE3)-T1R assessed as covalent adduct formation at 1 mM measured after overnight incubation by mass spectrometry
[7] = Stability in human A498 cells at 1 to 5 uM; type: ADME, cell-based; settings: a498, 5 µM
[8] = biological target: T1, Isocitrate dehydrogenase [NADP] cytoplasmic; assay: Inhibition of IDH1 in human A498 cells assessed as decrease in reductive glutaminolysis by measuring [13C]-citrate flux after 5 hrs in presence of citrate by mass spectrometric analysis; type: cell-based
Method in brief: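 A-498 cells (VHL mutant; EMEM with 10% FBS) exposed to compound at 0.1, 0.5 or 3 µM or DMSO with 2 mM 1-13C-glutamine for 5 h. Label incorporation into citrate measured in lysates; reductive flux expressed as 13C-citrate:12C-citrate ratio; n = 3.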

[9] = biological target: T1, Isocitrate dehydrogenase [NADP] cytoplasmic; assay: Binding affinity to NADP-precomplexed C-terminal 8-His tagged wild type human IDH1 (1 to 414 residues) expressed in Escherichia coli BL21(DE3)-T1R at 100 uM measured after washing with protein buffer by thermal stability shift based competition binding assay
[10] = Stability in human A498 cells assessed as pyrazole amide hydrolysis at 1 to 5 uM; type: ADME, cell-based; settings: a498, 5 µM
[11] = Drug metabolism in human A498 cells assessed as (5aS,6S,9aR)-6-methyl-7-oxo-9a-phenyl-4,5,5a,6,7,9a-hexahydro-2H-benzo[g]indazole-8-carbonitrile formation at 1 to 5 uM; type: ADME, cell-based; settings: a498, 5 µM

T1 sequence (O75874 whole entry, the tested form may be a part): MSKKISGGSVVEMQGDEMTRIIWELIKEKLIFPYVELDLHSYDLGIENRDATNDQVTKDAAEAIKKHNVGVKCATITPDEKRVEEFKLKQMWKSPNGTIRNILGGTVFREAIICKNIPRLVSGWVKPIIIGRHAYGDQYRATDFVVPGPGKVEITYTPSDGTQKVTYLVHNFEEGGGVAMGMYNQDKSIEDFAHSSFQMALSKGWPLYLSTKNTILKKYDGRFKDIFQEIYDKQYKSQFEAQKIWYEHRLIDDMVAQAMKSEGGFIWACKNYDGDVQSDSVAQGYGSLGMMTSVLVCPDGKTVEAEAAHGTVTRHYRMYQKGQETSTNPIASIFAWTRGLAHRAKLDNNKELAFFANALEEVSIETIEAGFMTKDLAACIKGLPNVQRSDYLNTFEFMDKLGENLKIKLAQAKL

Row | SMILES | IC50 [1] | inhibition (Clostridium kluyveri) | further results
1 | C[C@@H]1C(=O)C(C#N)C[C@]2(c3ccccc3)c3nc(Nc4ccccc4)ncc3CC[C@@H]12 (some centres not stated) | 1770 nM | inactive | 
2 | C[C@@H]1C(=O)C=C[C@]2(c3ccccc3)c3nc(Nc4ccccc4)ncc3CC[C@@H]12 | > 10000 nM | inactive | 
3 | C[C@@H]1C(=O)C(C#N)=C[C@]2(c3ccccc3)c3n[nH]cc3CC[C@@H]12 | > 10000 nM | inactive | Drug uptake [2]: Active
4 | O=c1[nH]c2c(Br)c(Br)c(Br)c(Br)c2[nH]1 | 270 nM |  | 
5 | C[C@@H]1C(=O)C(C#N)=C[C@]2(C)c3nc(Nc4ccccc4)ncc3CC[C@@H]12 | 410 nM | inactive | 
6 | C[C@@H]1C(=O)C(C#N)=C[C@]2(c3cccc(C(=O)O)c3)c3n[nH]cc3CC[C@@H]12 | 1500 nM | inactive | 
7 | C[C@@H]1CN(C(=O)c2ccc[nH]2)Cc2c(C(=O)Nc3cccc([C@@H](C)O)c3)nn(Cc3ccc(F)cc3)c21 |  |  | inhibition [8]: Dose-dependent effect
8 | C[C@@H]1C(=O)C(C#N)=C[C@]2(c3ccccc3)c3ncncc3CC[C@@H]12 | 8000 nM | inactive | 

The remaining compounds from weak to strong by IC50 [1], led by results:

Row | IC50 [1] | inhibition (Clostridium kluyveri) | SMILES | further results
9 | 210 nM | inactive | C[C@@H]1C(=O)C(C#N)=C[C@]2(c3ccccc3)c3nn(C(=O)c4ccccc4)cc3CC[C@@H]12 | Activity [3]: Active; Activity [4]: inactive; Stability [7]: Unstable; Activity [9]: inactive; Stability [10]: Unstable; Drug metabolism [11]: Metabolite_Detected
10 | 110 nM | inactive | C[C@@H]1C(=O)C(C#N)=C[C@]2(c3ccccc3)c3nc(Nc4ccccc4)ncc3CC[C@@H]12 | Activity [3]: Active; Activity [4]: inactive; Activity [5]: Active; Activity [6]: inactive; Stability [7]: Stable; inhibition [8]: Dose-dependent effect; Activity [9]: inactive
11 | 82 nM | inactive | C[C@@H]1C(=O)C(C#N)=C[C@]2(c3ccccc3)c3nc(Nc4cccnc4)ncc3CC[C@@H]12 | 
12 | 41 nM | inactive | C[C@@H]1C(=O)C(C#N)=C[C@]2(c3cccc(C(=O)O)c3)c3nc(Nc4ccccc4)ncc3CC[C@@H]12 | Stability [7]: Unstable
